# Screening data: PubChem, Johns Hopkins Ion Channel Center
# In the library only some 2.3% were active in any assay of this set; here they are far more common.
# TRPC4 inh: TRPC4 (mouse) channel inhibition; Q9QUQ5; HEK293 TRPC4beta/mu-opioid, DAMGO-evoked Fluo4 calcium flux; active compounds read low; B-score at 10 µM; hit rate 0.39% among 300,000;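 active = B-score over 3 SD under the library average, no early fluorescence shift, positive overall ratio signal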
#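 System: stable TRPC4beta/mu-opioid receptor HEK293 cells; Dosing: single-point compound dosing; Measured by: Fluo4 Ca2+ flux fluorescence; Read-out basis: per-well B score of integrated baseline-normalized Fluo4 ratio.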
# TRPC4 PAM: allosterically enhances the mouse TRPC4 cation channel. HEK293 TRPC4beta/mu-opioid, DAMGO EC20, Fluo-4 Ca2+ flux; active compounds read high. Q9QUQ5. B-score at 10 µM. hit rate 0.42% among 310,000;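 active = B-score of calcium response area above 5 SD of library B-scores, with initial fluorescence ratio within 5 SD of library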;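 note: B-score of integrated fluorescence ratio over time as area under calcium response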
# TRPC6 activator: activates the mouse TRPC6 cation channel | hit rate 0.13% among 310,000 | Q61143 | AID 2550 | HEK293-TRPC6 membrane potential dye fluorescence; active compounds read high | B-score at 10 µM;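 active = B-score of the integrated fluorescence ratio above library mean plus 3 SD, and starting fluorescence ratio within library mean plus 5 SD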;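 note: higher score means more depolarization so channel activation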
# Target sequence (Q61143 whole entry, looked up): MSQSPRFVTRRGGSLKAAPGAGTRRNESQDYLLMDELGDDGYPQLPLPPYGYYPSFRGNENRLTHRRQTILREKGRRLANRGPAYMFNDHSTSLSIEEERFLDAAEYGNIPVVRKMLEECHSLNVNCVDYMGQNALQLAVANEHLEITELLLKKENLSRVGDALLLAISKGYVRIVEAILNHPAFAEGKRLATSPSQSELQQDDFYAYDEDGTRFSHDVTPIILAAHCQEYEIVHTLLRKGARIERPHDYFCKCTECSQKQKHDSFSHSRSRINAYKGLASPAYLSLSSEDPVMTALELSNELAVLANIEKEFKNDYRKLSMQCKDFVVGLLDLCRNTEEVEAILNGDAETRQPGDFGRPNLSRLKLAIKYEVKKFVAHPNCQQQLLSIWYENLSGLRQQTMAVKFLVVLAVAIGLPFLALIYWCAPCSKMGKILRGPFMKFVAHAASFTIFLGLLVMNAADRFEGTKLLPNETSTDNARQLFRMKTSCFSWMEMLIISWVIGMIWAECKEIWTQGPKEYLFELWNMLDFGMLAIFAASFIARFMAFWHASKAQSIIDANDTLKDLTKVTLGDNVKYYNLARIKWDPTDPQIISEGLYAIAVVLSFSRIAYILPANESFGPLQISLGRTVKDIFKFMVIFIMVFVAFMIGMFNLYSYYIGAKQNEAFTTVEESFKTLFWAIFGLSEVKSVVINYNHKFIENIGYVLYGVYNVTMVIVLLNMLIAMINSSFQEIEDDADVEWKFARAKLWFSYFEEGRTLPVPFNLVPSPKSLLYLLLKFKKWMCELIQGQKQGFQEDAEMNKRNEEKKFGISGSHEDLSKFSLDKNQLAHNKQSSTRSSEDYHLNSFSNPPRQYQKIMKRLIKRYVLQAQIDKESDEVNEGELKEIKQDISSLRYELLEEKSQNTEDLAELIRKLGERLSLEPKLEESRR
# TRPC6 inhibitor: blocks the mouse TRPC6 cation channel; Q61143; HEK293-TRPC6, membrane potential dye, ACh-evoked depolarization; active compounds read low; B-score at 10 µM; hit rate 1.1% among 310,000;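 active = B-score under library mean minus 3 SD, initial fluorescence not abnormally high, positive integrated signal ratio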;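 note: B-score derived from integrated fluorescence ratio over the kinetic read; more negative B-score means stronger inhibition of depolarization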
# TRPC4 act: TRPC4 (mouse) channel activation; Q9QUQ5; HEK293 TRPC4beta/mu-opioid, Fluo4 calcium fluorescence; active compounds read high; B-score at 10 µM; hit rate 0.49% among 310,000; AID 2237;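 active = B-score above 5 SD of library B-scores, and initial fluorescence ratio not above library mean plus 5 SD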;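 note: positive B-score marks a calcium rise read as TRPC4 activation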
#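 Material: HEK293 stable line with TRPC4beta plus mu-opioid receptor; technique: Fluo4 calcium-sensitive dye fluorescence, kinetic, 1 Hz baseline; timing: Fluo4 dye loading 45 min at room temperature, 110 s recording; controls: assay buffer as low control, maximal DAMGO as high control; read-out: integrated baseline-normalised fluorescence ratio, converted to per-well B score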
# TRPC4 spec 2: second selectivity test of TRPC6 inhibitors: effect on mouse TRPC4. hit rate 42% among 920. HEK293 TRPC4/MOR, membrane potential dye fluorescence; channel activated by saturating DAMGO dose. inhibition, % at 10 µM. shares compounds with TRPC6 inhibitor;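 active = compounds whose fluorescence signal differed from control wells by over 3 SD, either direction, in both duplicate plates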
# TRPC4 spec: selectivity of TRPC6 inhibitors: effect on mouse TRPC4. shares compounds with TRPC6 inhibitor. HEK293 TRPC4/mu-opioid, membrane potential fluorescence. activity change, negative = inhibition, % at 10 µM. hit rate 61% among 920;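 active = rise or fall in signal beyond 3 SD of buffer-only wells in both replicate plates, either sign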;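 note: integrated kinetic ratio of fluorescence range over baseline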
# HEK293 MPD ctr 2-1: second check of TRPC6 inhibitor effects in parental HEK293 cells; shares compounds with TRPC6 inhibitor; parental HEK293 membrane potential dye fluorescence; maximal acetylcholine challenge after compound addition; signal change vs control, % at 10 µM; hit rate 31% among 920;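 active = membrane potential signal moving either way by over 3 SD of the maximum-effect control, in both duplicate plates, meaning non-specific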
# HEK293 MPD ctr-1: counter-screen for TRPC6 inhibitors: effect in parental HEK293 cells | shares compounds with TRPC6 inhibitor | parental HEK293 membrane potential dye fluorescence | membrane potential signal change, % at 10 µM | hit rate 60% among 920;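 active = membrane potential signal shifting up or down by more than 3 SD of buffer-only wells, on both duplicate plates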
# HEK293 MPD ctr-2: checks TRPC6 modulator effects in parental HEK293 cells; membrane potential dye fluorescence; shares compounds with TRPC6 inhibitor; AID 488924; membrane potential signal change, % at 10 µM; hit rate 51% among 2,400;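 active = membrane potential signal moves up or down beyond 5 SD from buffer-only wells, on both duplicate plates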
# HEK293 MPD ctr 2-2: second counter-screen for TRPC6 modulators: effect in parental HEK293 cells | membrane potential dye fluorescence; after compound, maximal acetylcholine stimulation | inhibition, % at 10 µM | shares compounds with TRPC6 inhibitor | hit rate 14% among 2,400;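 active = membrane potential signal drops by more than 5 SD from the mean control signal, in both duplicate plates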;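 note: plate controls were acetylcholine ECmax control wells for no effect and buffer only wells for full effect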
# TRPC4 ctr mod: selectivity of TRPC6 modulators against mouse TRPC4. shares compounds with TRPC6 inhibitor. HEK293 TRPC4/mu-opioid, membrane potential fluorescence. percent change from control (negative = decrease, positive = increase), % at 10 µM. hit rate 69% among 2,400;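 active = membrane potential signal moved up or down beyond 5 SD of buffer control wells, in both duplicate plates, actives on both sides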;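 note: plate controls were assay buffer wells for no effect and DAMGO maximal-effect wells for full effect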
# TRPC4 ctr inh 2: second check of whether TRPC6 modulators also affect mouse TRPC4. shares compounds with TRPC6 inhibitor. HEK293 TRPC4/mu-opioid, membrane potential dye fluorescence; stimulated with maximal-effect DAMGO. inhibition, % at 10 µM. hit rate 55% among 2,400;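 active = drop in membrane potential signal beyond 5 SD of the control wells in both duplicate plates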;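 note: TRPC4 counter screen for TRPC6 hits run under conditions tuned for TRPC6 not TRPC4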
# TRPC6 inh conf: mouse TRPC6 inhibitor confirmation | shares compounds with TRPC6 inhibitor | HEK293-TRPC6, membrane potential dye, ACh-evoked depolarization | inhibition, % at 10 µM | hit rate 43% among 3,300;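 active = fluorescence ratio falls more than 5 SD below the full-stimulation control mean, in both duplicate runs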;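 note: integrated fluorescence ratio of peak minus minimum over baseline after agonist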
# TRPC6 act conf: mouse TRPC6 activator confirmation; shares compounds with TRPC6 inhibitor; HEK293-TRPC6 membrane potential dye fluorescence, FDSS; activation, % at 10 µM; hit rate 11% among 2,800;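 active = ratio signal rise beyond 5 SD above unstimulated control wells' mean, seen in both duplicate runs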;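 note: plate controls were buffer EC0 wells for no effect and acetylcholine ECmax response for full effect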
# Active calls of the source: *; i = inactive; x = no result given.
SMILES,TRPC4 inh,TRPC4 PAM,TRPC6 activator,TRPC6 inhibitor,TRPC4 act,HEK293 MPD ctr-2,HEK293 MPD ctr 2-2,TRPC4 ctr mod,TRPC4 ctr inh 2,TRPC6 inh conf,TRPC6 act conf,others
Cc1ccc(S(=O)(=O)CCC(O)c2ccc(Cl)cc2)cc1 (stereo not given),i,i,i,i,i,x,x,x,x,x,x,
O=C(CCOc1ccccc1)OCC(=O)c1cc2ccccc2o1,i,i,i,-9.29*,i,x,x,x,x,i,i,TRPC4 spec 2=i;TRPC4 spec=i;HEK293 MPD ctr 2-1=i;HEK293 MPD ctr-1=i
CCCCOc1ccc(CSC(CC(=O)O)C(=O)O)cc1 (stereo not given),i,i,i,i,i,x,x,x,x,x,x,
N#CCC(=O)N/N=C\c1ccccc1OC/C=C/c1ccccc1,i,i,i,i,i,x,x,x,x,x,x,
COCc1ccc(C(=O)N2CCCCC2C(=O)Nc2ccc(-n3nc(C)cc3C)cc2)o1 (stereo not given),i,i,i,i,i,x,x,x,x,x,x,
COc1cccc(OCc2cc(C(=O)N(C)Cc3nccn3C)no2)c1,i,i,i,i,i,x,x,x,x,x,x,
CCc1cccc(NS(=O)(=O)c2ccc3c(c2)NC(=O)CC(=O)N3)c1,i,i,i,i,i,x,x,x,x,x,x,
C=CCC1(N(C(C)=O)c2ccccc2)CCCCC1,i,i,i,i,i,x,x,x,x,x,x,
CCN(CC)CCOC(=O)C1c2ccccc2Oc2ccccc21,i,i,i,-9.97*,i,x,x,x,x,81.4%*,x,TRPC4 spec 2=i;TRPC4 spec=7.9%*;HEK293 MPD ctr 2-1=28.5%*;HEK293 MPD ctr-1=6.7%*
O=C1COc2ccc(S(=O)(=O)N3CCCC3)cc2N1,i,i,i,i,i,x,x,x,x,x,x,
Cc1ccc(CN2C(=O)CSc3ccc(C(=O)NCCN4CCOCC4)cc32)cc1,i,i,i,i,i,x,x,x,x,x,x,
Cc1nonc1OCCN1CCN(c2ccccc2[N+](=O)[O-])CC1,i,i,i,i,i,x,x,x,x,x,x,
CCN1CCN(c2ccc(S(=O)(=O)N3CCCCC3)cc2NC(=O)COc2cc(C)ccc2Cl)CC1,i,25*,i,-5.68*,i,i,i,i,53.5%*,i,i,
CCCCC(=O)Nc1ccc(NCc2ccc(C)s2)cc1,i,i,i,i,i,x,x,x,x,x,x,
COc1ccc(Cn2c(-c3ccc(Br)cc3)c[n+]3ccccc23)cc1,i,i,i,-12.6*,i,-269.0%*,i,-47.0%*,48.5%*,59.5%*,i,
CN(C)c1ccc(/C=C2\SC(N3CCCCC3)=NC2=O)cc1,i,i,i,-5.34*,i,396.0%*,i,34.0%*,i,i,x,
CCOC(=O)N1CCN(c2ccc(S(=O)(=O)N(Cc3ccccc3)Cc3ccccc3)cn2)CC1,i,i,i,-5.32*,i,i,i,11.5%*,i,i,i,
Cc1cc(N2CCC(N(C)C3CCCC3)CC2)nc2cc(O)ccc12,i,i,i,-6.73*,i,-281.5%*,i,-54.0%*,47.0%*,43.0%*,i,
Oc1ccc(Nc2ccnc3cc(Cl)ccc23)cc1,i,i,i,i,i,x,x,x,x,x,x,
CCOC(=O)c1cc[n+](CC(=O)c2ccc(F)cc2)cc1,i,i,i,i,i,x,x,x,x,x,x,
CCC(C)NC(=S)N(Cc1cc2cc(C)ccc2n2nnnc12)CC(C)(C)NC(C)C (stereo not given),i,i,i,i,i,x,x,x,x,x,x,
Cc1ccc(C(=O)N/C(=C\c2cn(C)c3ccccc23)C(=O)OCCN(C)C)cc1,i,i,i,-7.51*,i,x,x,x,x,i,i,TRPC4 spec 2=57.0%*;TRPC4 spec=-15.3%*;HEK293 MPD ctr 2-1=i;HEK293 MPD ctr-1=-280.0%*
Cc1cc(C(=O)N(C)CC(=O)Nc2cccc(F)c2)no1,i,i,i,i,i,x,x,x,x,x,x,
CN(c1nc2ccccc2[nH]c1=O)C1CCCCC1,i,i,i,i,i,x,x,x,x,x,x,
COC(=O)c1ccc(C(=S)N2CCCCC2)cc1,i,i,i,i,i,x,x,x,x,x,x,
SMILES,TRPC4 inh,TRPC4 PAM,TRPC6 activator,TRPC6 inhibitor,TRPC4 act,HEK293 MPD ctr-2,HEK293 MPD ctr 2-2,TRPC4 ctr mod,TRPC4 ctr inh 2,TRPC6 inh conf,TRPC6 act conf,others
CCOC(=O)c1ccc(NC(=O)CC2C(=O)N(c3ccc(F)cc3)C(=O)N2CCC(C)C)cc1 (stereo not given),i,i,i,-5.84*,i,i,i,i,i,41.5%*,x,
C=CCN1C(=O)N(c2ccc(Cl)cc2)C(=O)C1CC(=O)Nc1ccc(F)cc1 (stereo not given),i,i,i,-5.79*,i,-66.5%*,i,-16.5%*,i,i,i,
Fc1ccc(Nc2nnc(C(F)(F)F)s2)cc1Cl,i,i,i,-8.78*,i,x,x,x,x,61.0%*,i,TRPC4 spec 2=i;TRPC4 spec=i;HEK293 MPD ctr 2-1=i;HEK293 MPD ctr-1=i
S=C(Nc1ccc(Oc2ccccc2)cc1)N1CCOCC1,i,i,i,i,i,x,x,x,x,x,x,
Cc1ccc2nc(C)cc(Nc3ccc([N+](=O)[O-])cc3)c2c1,i,i,i,i,i,x,x,x,x,x,x,
Cc1ccc(OC(C)C(=O)N2CC(=O)Nc3ccccc32)cc1 (stereo not given),i,i,14.9*,i,i,i,i,i,i,x,136.0%*,
